From ChEMBL document CHEMBL1148504, “Substituent effects of N-(1,3-diphenyl-1H-pyrazol-5-yl)benzamides on positive allosteric modulation of the metabotropic glutamate-5 receptor in rat cortical astrocytes” (J Med Chem, 2006) come the findings set out here.

pEC50, pKi: −log10 of the molar value. Activity calls are given as the source filed them. The calls are words filed in the database; no cut-off is given here.

For experiment [1], the target named is T1, Metabotropic glutamate receptor 5 (Rattus norvegicus, UniProt P31424). Briefly: (§1) Activity at mGluR5 assessed as potentiation of glutamate-induced calcium flux in rat astrocytes. Format: functional, cell-based. The gist of the method: (§2)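 Cortical astrocytes from 2-4-day-old Sprague Dawley rats, grown 1 week in DMEM/10% FBS/2 mM glutamine/20 mM HEPES at 37 °C, 5% CO2, then plated on poly-D-lysine. Dye-loaded 1 h at 37 °C; HBSS with 20 mM HEPES, 2.5 mM probenecid, pH 7.4.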
For orientation: A change in cytosolic calcium serves as a functional read-out for many receptors and channels.

For experiment [2], the target named is T1, Metabotropic glutamate receptor 5. Briefly: Displacement of [3H]methoxyPEPy from rat mGluR5 expressed in HEK293 cells. Format: cell-based. Put shortly: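 Membranes from stable HEK cells expressing rat mGluR5a, resuspended in 50 mM Tris HCl/0.9% saline, pH 7.4. Final: 2 nM [3H]methoxyPEPy, 0.1 mg protein/mL, 0.13% DMSO, triplicate; 60 min at room temperature with shaking. Filtration onto GF/B filters, scintillation counting. Nonspecific binding with 5 µM MPEP. Ki derived from IC50 by nonlinear fit; mean ± SEM of three experiments.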

Experiment [3] concerns the target Metabotropic glutamate receptor 5 (Rattus norvegicus) (UniProt P31424). The experiment is described as §1. Format: functional, cell-based. Put shortly:
as §2

Chain of Metabotropic glutamate receptor 5 (Rattus norvegicus) (P31424 21-1203 limits assumed): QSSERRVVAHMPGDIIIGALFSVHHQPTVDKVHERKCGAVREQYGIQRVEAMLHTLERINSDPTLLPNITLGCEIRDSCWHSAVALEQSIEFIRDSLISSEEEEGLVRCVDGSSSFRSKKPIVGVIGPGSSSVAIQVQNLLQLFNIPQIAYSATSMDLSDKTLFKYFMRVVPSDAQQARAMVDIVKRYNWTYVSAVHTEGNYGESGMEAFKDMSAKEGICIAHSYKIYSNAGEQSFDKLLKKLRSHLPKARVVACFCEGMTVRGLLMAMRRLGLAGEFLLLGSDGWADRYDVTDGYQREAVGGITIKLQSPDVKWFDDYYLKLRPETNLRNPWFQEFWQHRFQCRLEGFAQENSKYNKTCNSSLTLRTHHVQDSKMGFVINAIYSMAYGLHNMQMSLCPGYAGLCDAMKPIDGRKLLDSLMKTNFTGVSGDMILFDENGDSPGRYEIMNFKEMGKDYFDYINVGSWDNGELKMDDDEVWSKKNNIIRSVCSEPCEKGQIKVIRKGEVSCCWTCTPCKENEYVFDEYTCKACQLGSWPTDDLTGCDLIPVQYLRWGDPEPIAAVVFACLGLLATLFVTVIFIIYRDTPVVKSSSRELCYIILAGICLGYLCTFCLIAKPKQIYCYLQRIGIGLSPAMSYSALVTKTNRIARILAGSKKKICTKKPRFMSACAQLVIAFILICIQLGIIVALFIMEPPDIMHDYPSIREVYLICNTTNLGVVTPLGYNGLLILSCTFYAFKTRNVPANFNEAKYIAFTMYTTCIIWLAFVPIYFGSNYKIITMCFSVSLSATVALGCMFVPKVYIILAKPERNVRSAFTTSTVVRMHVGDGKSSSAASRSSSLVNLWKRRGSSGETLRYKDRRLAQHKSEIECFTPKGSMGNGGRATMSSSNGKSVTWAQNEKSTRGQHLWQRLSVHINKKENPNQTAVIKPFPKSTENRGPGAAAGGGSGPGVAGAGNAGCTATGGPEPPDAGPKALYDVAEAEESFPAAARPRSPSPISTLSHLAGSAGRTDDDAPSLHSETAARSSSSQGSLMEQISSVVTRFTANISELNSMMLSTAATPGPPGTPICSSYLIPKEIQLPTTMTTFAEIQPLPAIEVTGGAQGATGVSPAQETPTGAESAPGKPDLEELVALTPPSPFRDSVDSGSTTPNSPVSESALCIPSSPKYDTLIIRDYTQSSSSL
T1 sequence (P31424 whole entry): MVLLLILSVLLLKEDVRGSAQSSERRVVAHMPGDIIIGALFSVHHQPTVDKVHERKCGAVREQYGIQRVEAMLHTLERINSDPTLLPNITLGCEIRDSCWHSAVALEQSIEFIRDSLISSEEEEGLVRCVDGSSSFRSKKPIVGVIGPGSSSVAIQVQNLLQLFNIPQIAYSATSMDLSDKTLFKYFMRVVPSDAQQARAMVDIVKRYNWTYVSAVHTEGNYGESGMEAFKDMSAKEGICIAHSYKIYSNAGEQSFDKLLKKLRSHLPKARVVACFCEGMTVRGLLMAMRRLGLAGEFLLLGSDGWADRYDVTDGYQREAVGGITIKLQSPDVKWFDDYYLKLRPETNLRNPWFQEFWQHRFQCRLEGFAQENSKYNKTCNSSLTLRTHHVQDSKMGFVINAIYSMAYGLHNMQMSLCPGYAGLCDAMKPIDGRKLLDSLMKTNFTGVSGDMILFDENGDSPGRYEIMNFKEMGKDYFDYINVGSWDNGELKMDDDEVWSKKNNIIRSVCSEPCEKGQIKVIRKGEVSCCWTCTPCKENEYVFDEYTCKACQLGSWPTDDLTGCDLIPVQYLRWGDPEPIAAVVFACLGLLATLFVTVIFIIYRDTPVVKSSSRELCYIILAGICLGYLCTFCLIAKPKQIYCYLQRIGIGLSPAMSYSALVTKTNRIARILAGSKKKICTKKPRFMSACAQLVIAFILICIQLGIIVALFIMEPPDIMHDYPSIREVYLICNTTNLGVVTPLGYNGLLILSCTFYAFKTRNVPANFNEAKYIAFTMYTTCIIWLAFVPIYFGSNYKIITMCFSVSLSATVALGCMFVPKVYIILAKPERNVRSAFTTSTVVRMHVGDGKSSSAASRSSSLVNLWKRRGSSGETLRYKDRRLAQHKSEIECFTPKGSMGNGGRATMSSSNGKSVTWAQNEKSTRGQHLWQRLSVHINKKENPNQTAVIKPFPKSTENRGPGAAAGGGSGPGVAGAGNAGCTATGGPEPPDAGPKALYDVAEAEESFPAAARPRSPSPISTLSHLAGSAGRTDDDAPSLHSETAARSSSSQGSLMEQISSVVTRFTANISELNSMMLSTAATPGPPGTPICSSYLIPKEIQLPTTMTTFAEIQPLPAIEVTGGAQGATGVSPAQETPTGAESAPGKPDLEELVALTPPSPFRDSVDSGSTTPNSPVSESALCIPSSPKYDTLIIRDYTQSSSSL

Consider `COc1ccc(C(=O)Nc2cc(-c3ccccc3)nn2-c2ccccc2)cc1`, for which the pEC50 (as a rule, −log10 of the EC50, conventionally taken in molar units) in experiment [1] is 7.27. Moreover, in experiment [2], the pKi (commonly −log10 of the Ki, conventionally taken in molar units) is 6.38.
For `N#Cc1ccc(C(=O)/N=c2\cc(-c3ccccc3)n(C(=O)c3ccc(C#N)cc3)n2-c2ccccc2)cc1` the same measures were 7.37 and 5.28.
The like results for `O=C(Nc1cc(-c2ccccc2)nn1-c1ccccc1Br)c1cccc([N+](=O)[O-])c1` were, in that order, 7.17 and 6.64.
The like results for `N#Cc1ccc(C(=O)Nc2cc(-c3ccccc3)nn2-c2ccccc2)cc1` were, in that order, 7.12 and 5.81.
On to `COc1cccc(C(=O)Nc2cc(-c3ccccc3)nn2-c2ccccc2)c1`, for which, in experiment [1], the pEC50 is 6.99. Further, in experiment [2], the pKi was 5.89.
The like results for `N#Cc1ccc(C(=O)N(C(=O)c2ccc(C#N)cc2)c2cc(-c3ccccc3)nn2-c2ccccc2)cc1` were, in that order, 6.47 and 5.52.
The like results for `O=C(Nc1cc(-c2ccccc2)nn1-c1ccccc1)c1ccc(C(F)(F)F)cc1` were, in that order, 7.42 and 6.00.
Turning to `O=C(Nc1cc(-c2ccccc2)nn1-c1ccccc1)c1cc([N+](=O)[O-])cc([N+](=O)[O-])c1`, the pEC50 in experiment [1] is 7.19.
Consider `N#Cc1cccc(C(=O)Nc2cn(-c3ccccc3)nc2-c2ccccc2)c1`, for which the negative logarithm of the EC50 (pEC50) in experiment [1] was < 5.00. The pKi in experiment [2] is < 5.00.
As to `O=C(Nc1cc(-c2ccccc2)nn1-c1ccccc1)C1CCCCC1`, in experiment [1], the pEC50 was < 5.00. The negative-log Ki (pKi) in experiment [2] was 4.99.
The like results for `O=C(Nc1cc(-c2ccccc2)nn1-c1ccccc1)c1ccc(OC(F)(F)F)cc1` were, in that order, 7.74 and 6.58.
As for `N#Cc1cccc(C(=O)Nc2c(-c3ccccc3)cnn2-c2ccccc2)c1`, the Activity entry in experiment [3] (filed as antagonist) was “Antagonist”. Moreover, the negative-log Ki (pKi) in experiment [2] is 5.92.
As for `O=C(Nc1cc(-c2ccccc2)nn1-c1ccccc1F)c1ccc([N+](=O)[O-])cc1`, the pEC50 in experiment [1] was 8.02. In addition, the negative logarithm of the Ki (pKi) in experiment [2] was 6.80.
Regarding `N#Cc1cccc(C(=O)Nc2c(-c3ccccc3)nc3ccccn23)c1`, in experiment [3] (filed as antagonist), the Activity result was “Antagonist”. The same molecule gave a pKi in experiment [2] of 5.70.
Turning to `O=C(c1ccc(F)cc1)N1CCC[C@H](c2nc(-c3ccc(F)cc3)no2)C1`, the pEC50 in experiment [1] was 6.77.
In the case of `O=C(Nc1cn(-c2ccccc2)nc1-c1ccccc1)c1ccccc1`, in experiment [1], the pEC50 was < 5.00. Besides, the negative-log Ki (pKi) in experiment [2] is < 5.00.
Consider `O=C(Nc1cc(-c2ccccc2)nn1-c1ccccc1Br)c1ccccc1`, for which the negative logarithm of the EC50 (pEC50) in experiment [1] is 6.70. Besides, the negative-log Ki (pKi) in experiment [2] was 5.59.
The like results for `O=C(Nc1cc(-c2ccccc2)nn1-c1ccccc1)c1ccncc1` were, in that order, 5.60 and < 5.00.
Consider `O=C(Nc1cc(-c2ccccc2)nn1-c1ccccc1Br)c1ccc([N+](=O)[O-])cc1`, for which the pEC50 in experiment [1] is 7.21. In experiment [2], this molecule showed a pKi of 6.92.
Turning to `O=C(Nc1c(-c2ccccc2)cnn1-c1ccccc1)c1ccc([N+](=O)[O-])cc1`, in experiment [1], the negative-log EC50 (pEC50) was < 5.00. In addition, the pKi in experiment [2] was < 5.00.
Consider `O=C(Nc1cn(-c2ccccc2)nc1-c1ccccc1)c1ccc([N+](=O)[O-])cc1`, for which the negative-log EC50 (pEC50) in experiment [1] is < 5.00. Moreover, the pKi in experiment [2] is < 5.00.
As to `O=C(Nc1cc(-c2ccccc2)nn1-c1ccccc1)c1ccccc1`, the pEC50 in experiment [1] is 6.69. In experiment [2], this molecule had a pKi of 5.38.
The like results for `N#Cc1cccc(-n2nc(-c3ccccc3)cc2NC(=O)c2ccccc2)c1` were, in that order, 6.93 and < 5.00.
As to `O=C(O)c1ccc(C(=O)Nc2cc(-c3ccccc3)nn2-c2ccccc2)cc1`, in experiment [3], the outcome was inactive. In addition, in experiment [2], the negative-log Ki (pKi) was < 5.00.
For the molecule `O=C(Nc1cc(-c2ccccc2)nn1-c1ccccc1)c1ccccc1[N+](=O)[O-]`, in experiment [1], the negative-log EC50 (pEC50) was < 5.00. In addition, the negative-log Ki (pKi) in experiment [2] is < 5.00.
As for `O=C(Nc1cc(-c2ccccc2)nn1-c1ccccc1)c1cccc([N+](=O)[O-])c1`, in experiment [1], the pEC50 is 7.41. For the same molecule, the pKi in experiment [2] is 5.65.
Turning to `O=C(Nc1cc(-c2ccccc2)nn1-c1ccccc1)C1CCCC1`, the pEC50 in experiment [1] was 5.47. Also, the pKi in experiment [2] was 4.94.
Turning to `O=C(Nc1cc(-c2ccccc2)nn1-c1ccccn1)c1ccccc1`, in experiment [3], the result was inactive. The negative logarithm of the Ki (pKi) in experiment [2] was < 5.00.
`O=C(/C=C/c1ccc([N+](=O)[O-])cc1)Nc1cc(-c2ccccc2)nn1-c1ccccc1`: in experiment [1], the negative-log EC50 (pEC50) was 6.25. In experiment [2], this molecule had a pKi of 5.74.
Take `COc1cccc(-c2cc(NC(=O)c3ccccc3)n(-c3ccccc3)n2)c1`: in experiment [1], the pEC50 was 6.22. The molecule also showed a pKi in experiment [2] of 5.49.
For `N#Cc1cccc(C(=O)Nc2cc(-c3ccccc3)nn2-c2ccccc2Br)c1` the same measures were 7.30 and 6.64.
In the case of `O=C(Nc1cc(-c2ccccc2)nn1-c1ccccc1Cl)c1ccccc1`, the pEC50 in experiment [1] is 7.21. In addition, the pKi in experiment [2] is 6.30.
The like results for `Cc1ccc(C(=O)Nc2cc(-c3ccccc3)nn2-c2ccccc2)cc1C` were, in that order, 7.70 and 6.37.
As for `NC(=O)c1ccc(C(=O)Nc2cc(-c3ccccc3)nn2-c2ccccc2)cc1`, the result in experiment [3] was inactive. Also, in experiment [2], the pKi is < 5.00.
Consider `O=C(Nc1cc(-c2ccccc2)nn1-c1ccccc1Cl)c1ccc([N+](=O)[O-])cc1`, for which the negative logarithm of the EC50 (pEC50) in experiment [1] is 7.40. Further, the negative logarithm of the Ki (pKi) in experiment [2] is 6.96.
The like results for `O=C(Nc1cc(-c2ccccc2)nn1-c1ccccc1)c1ccc([N+](=O)[O-])cc1` were, in that order, 7.97 and 6.60.
For `O=C(CC1CCCC1)Nc1cc(-c2ccccc2)nn1-c1ccccc1` the same measures were 6.46 and < 5.00.
For `COc1ccc(C(=O)Nc2cc(-c3ccccc3)nn2-c2ccccc2)cc1OC` the same measures were 5.45 and < 5.00.
In the case of `O=C(Nc1cc(-c2ccccc2)nn1-c1cccc(Br)c1)c1ccccc1`, the pEC50 in experiment [1] is 6.40. In experiment [2], the pKi is < 5.00.
The like results for `O=C(Nc1cc(-c2ccccc2)nn1-c1ccccc1)C1=CCCCC1` were, in that order, 5.48 and 5.35.
On to `O=C(Nc1c(-c2ccccc2)nc2ccccn12)c1ccccc1`, for which the Activity result in experiment [3] (filed as antagonist) was “Antagonist”. The negative-log Ki (pKi) in experiment [2] is 5.41.
Turning to `O=C(Nc1cc(-c2ccccc2)nn1-c1ccccc1)c1cccc(C(F)(F)F)c1`, the negative-log EC50 (pEC50) in experiment [1] was 6.64. In addition, the pKi in experiment [2] is 5.78.
The like results for `O=C(Nc1cc(-c2ccccc2)nn1-c1ccccc1F)c1ccccc1` were, in that order, 6.98 and 5.57.
With `O=C(Nc1c(-c2ccccc2)cnn1-c1ccccc1)c1ccccc1`, in experiment [3] (filed as antagonist), the Activity entry was “Antagonist”. This molecule gave a negative-log Ki (pKi) in experiment [2] of 5.93.
As to `c1ccc(-c2cn(-c3cc(-c4ccccc4)nn3-c3ccccc3)nn2)cc1`, the pEC50 in experiment [1] is 5.59. Also, in experiment [2], the pKi is 5.23.
The like results for `O=C(Nc1cc(-c2ccccc2Cl)nn1-c1ccccc1)c1ccccc1` were, in that order, 5.64 and < 5.00.
For `COc1cccc(-n2nc(-c3ccccc3)cc2NC(=O)c2ccccc2)c1` the same measures were 6.24 and 5.68.
The like results for `Cc1ccc(C(=O)Nc2cc(-c3ccccc3)nn2-c2ccccc2)cc1` were, in that order, 7.19 and 6.11.
As for `Cc1ccc(C(=O)Nc2cc(-c3ccccc3)nn2-c2ccccc2)cn1`, the negative-log EC50 (pEC50) in experiment [1] is 6.55. Moreover, the negative logarithm of the Ki (pKi) in experiment [2] was 5.46.
The like results for `COc1cc(OC)cc(C(=O)Nc2cc(-c3ccccc3)nn2-c2ccccc2)c1` were, in that order, 5.69 and < 5.00.
For `O=C(Nc1cc(-c2ccccc2)nn1-c1ccccc1)c1ccc(Cl)c(Cl)c1` the same measures were 7.89 and 6.80.
